Several values for one entry are separate records, joined by “and”; a condition that tells them apart may be missing. Equal entries are not always repeated.
Key:
Canis familiaris [1] = species on record: Canis familiaris; experiment: Compound was evaluated for intracellular electrophysiology in canine potential (Vmax) at 10 uM; type: functional; details: Canis lupus familiaris
Method in brief: (§1)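 Canine Purkinje fibers at 37 ± 0.5 °C, gassed 95:5 O2/CO2 (pH 7.35–7.40), stimulated at 1.0 Hz. Maximum upstroke velocity (Vmax) recorded by glass microelectrode after up to 1 h stabilization. Compounds tested at 10^-8–10^-4 M with 30 min exposure per concentration. Reported as maximum observed effect on Vmax and the concentration at which it occurred.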

Canis familiaris [2] = experiment: Compound was evaluated for intraduodenal bioavailability in anesthetized dogs measured as mean blood pressure at a dose of 10/30 range; 10/31; type: ADME, organism-based, Canis lupus familiaris, Artery; details: dog, in vivo
Method in brief: (§2)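 Pentobarbital-anesthetized (30 mg/kg i.v.) dogs, 8–20 kg, either sex. Compound given intraduodenally as a 0.5% tragacanth suspension, usually as two doses, the second cumulative. HR, BP, FRP and conduction were measured at 15, 30 and 45 min postdose. Mean BP reported as % change from control, low dose/high dose, for each animal.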

Canis familiaris [3] = species on record: Canis familiaris; experiment: Compound was evaluated for intracellular electrophysiology in canine Purkinje fiber measured as maximum prolongation of APD95 observed at 10 uM; type: functional, Canis lupus familiaris
Method in brief: (§3)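 Canine Purkinje fibers superfused at 37 ± 0.5 °C, pH 7.35–7.40 (95:5 O2/CO2), paced at 1.0 Hz (2-ms pulses, 2× diastolic threshold). Fibers stabilized up to 1 h. Intracellular microelectrode (3 M KCl) recording of APD95, 30 min exposure per concentration across 10^-8–10^-4 M. Value is concentration giving 20% APD95 prolongation, or maximum prolongation with its concentration.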

Canis familiaris [4] = species on record: Canis familiaris; experiment: Intracellular electrophysiology in canine Purkinje fiber measured as concentration that caused 20% prolongation of action potential duration (APD95); type: functional, Canis lupus familiaris; method in brief: as §3
Canis familiaris [5] = experiment: Compound was evaluated for intraduodenal bioavailability in anesthetized dogs measured as mean blood pressure at a dose of 10/60 range; 13/23; type: ADME, organism-based, Canis lupus familiaris, Artery; details: dog, in vivo; method in brief: as §2
Canis familiaris [6] = species on record: Canis familiaris; experiment: Intracellular electrophysiology in canine Purkinje fiber measured as maximum prolongation of APD95 observed at a dose of 10 uM; type: functional, Canis lupus familiaris; method in brief: as §3
Canis familiaris [7] = species on record: Canis familiaris; experiment: Intracellular electrophysiology in canine potential (Vmax) at a dose range.; type: functional; details: Canis lupus familiaris; method in brief: as §1
Canis familiaris [8] = experiment: Compound was evaluated for intraduodenal bioavailability in anesthetized dogs measured as mean blood pressure at a dose of 3 range; type: ADME, organism-based, Canis lupus familiaris, Artery; details: dog, in vivo, other; method in brief: as §2
Canis familiaris [9] = experiment: In vivo antiarrhythmic efficacy in anesthetized dogs
Canis familiaris [10] = species on record: Canis familiaris; experiment: Compound was evaluated for intracellular electrophysiology in canine Purkinje fiber measured as concentration that caused 20% prolongation of action potential duration (APD95) at a dose range of 0.01-100 uM; type: functional, Canis lupus familiaris; method in brief: as §3
Canis familiaris [11] = species on record: Canis familiaris; experiment: Compound was evaluated for intracellular electrophysiology in canine potential (Vmax) at 100 uM; type: functional; details: Canis lupus familiaris; method in brief: as §1
Canis familiaris [12] = species on record: Canis familiaris; experiment: Compound was evaluated for intracellular electrophysiology in canine Purkinje fiber measured as concentration that caused 20% prolongation of action potential duration (APD95) at a dose range of 0.1-10 uM; type: functional, Canis lupus familiaris; method in brief: as §3
Canis familiaris [13] = species on record: Canis familiaris; experiment: Compound was evaluated for intracellular electrophysiology in canine Purkinje fiber measured as concentration that caused 20% prolongation of action potential duration (APD95) at a dose range of 0.1-100 uM; type: functional, Canis lupus familiaris; method in brief: as §3
Canis familiaris [14] = species on record: Canis familiaris; experiment: Concentration at which maximum observed effect on the action potential (Vmax) at a dose range of 0.1-100 uM occurred; 2/2; type: functional, Canis lupus familiaris
Canis familiaris [15] = species on record: Canis familiaris; experiment: Compound was evaluated for intracellular electrophysiology in canine Purkinje fiber measured as maximum prolongation of APD95 observed at 1 uM; type: functional, Canis lupus familiaris; method in brief: as §3
Canis familiaris [16] = experiment: Compound was evaluated for intraduodenal bioavailability in anesthetized dogs measured as mean blood pressure at a dose of 10/30 range; 19/3; type: ADME, organism-based, Canis lupus familiaris, Artery; details: dog, in vivo; method in brief: as §2
Canis familiaris [17] = experiment: In vivo antiarrhythmic efficacy in anesthetized dogs; 2/2
Canis familiaris [18] = species on record: Canis familiaris; experiment: Compound was evaluated for intracellular electrophysiology in canine Purkinje fiber measured as concentration that caused 20% prolongation of action potential duration (APD95) at a dose range of 0.01-10 uM; NR=Not reached; type: functional; details: Canis lupus familiaris; method in brief: as §3
Canis familiaris [19] = species on record: Canis familiaris; experiment: Compound was evaluated for intracellular electrophysiology in canine potential (Vmax) at a dose of 100 uM; type: functional; details: Canis lupus familiaris; method in brief: as §1
Canis familiaris [20] = species on record: Canis familiaris; experiment: Compound was evaluated for intracellular electrophysiology in canine uM; type: functional; details: Canis lupus familiaris; method in brief: as §1
Canis familiaris [21] = experiment: Compound was evaluated for intraduodenal bioavailability in anesthetized dogs measured as mean blood pressure at a dose of 10/30 range; 6/2; type: ADME, organism-based, Canis lupus familiaris, Artery; details: dog, in vivo; method in brief: as §2
Canis familiaris [22] = species on record: Canis familiaris; experiment: Compound was evaluated for intracellular electrophysiology in canine Purkinje fiber measured as maximum prolongation of APD95 observed at a dose of 1 uM; type: functional, Canis lupus familiaris; method in brief: as §3
Canis familiaris [23] = species on record: Canis familiaris; experiment: Compound was evaluated for intracellular electrophysiology in canine Purkinje fiber measured as concentration that caused 20% prolongation of action potential duration (APD95) at a dose range of 0.01-1 uM; type: functional, Canis lupus familiaris; method in brief: as §3
Canis familiaris [24] = experiment: Compound was evaluated for intraduodenal bioavailability in anesthetized dogs measured as mean blood pressure at a dose of 10/30 range; 8/8; type: ADME, organism-based, Canis lupus familiaris, Artery; details: dog, in vivo; method in brief: as §2
Canis familiaris [25] = experiment: Compound was evaluated for intraduodenal bioavailability in anesthetized dogs measured as mean blood pressure at a dose of 10/30 range; 8/49; type: ADME, organism-based, Canis lupus familiaris, Artery; details: dog, in vivo; method in brief: as §2
Canis familiaris [26] = species on record: Canis familiaris; experiment: Compound was evaluated for intracellular electrophysiology in canine potential (Vmax) at a dose range of 100 uM; type: functional; details: Canis lupus familiaris; method in brief: as §1
Canis familiaris [27] = species on record: Canis familiaris; experiment: Compound was evaluated for intracellular electrophysiology in canine Purkinje fiber measured as maximum prolongation of APD95 observed at a dose range of 100 uM; type: functional, Canis lupus familiaris; method in brief: as §3
Canis familiaris [28] = experiment: Compound was evaluated for intraduodenal bioavailability in anesthetized dogs measured as mean blood pressure at a dose of 10/30 range; 2/16; type: ADME, organism-based, Canis lupus familiaris, Artery; details: dog, in vivo; method in brief: as §2
Canis familiaris [29] = species on record: Canis familiaris; experiment: Compound was evaluated for intracellular electrophysiology in canine potential (Vmax) at a dose of 10 uM; type: functional, Canis lupus familiaris; method in brief: as §1
Canis familiaris [30] = species on record: Canis familiaris; experiment: Compound was evaluated for intracellular electrophysiology in canine potential (Vmax) at a dose of 1 uM; type: functional, Canis lupus familiaris; details: at 1 µM
Canis familiaris [31] = experiment: In vivo antiarrhythmic efficacy in anesthetized dogs; Inactive at 3 mg/kg
Canis familiaris [32] = species on record: Canis familiaris; experiment: Compound was evaluated for intracellular electrophysiology in canine potential (Vmax) at a dose range of 0.01-10 uM; type: functional; details: Canis lupus familiaris; at 0.01 to 10 µM
Method in brief: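 Isolated cardiac fibres superfused with bicarbonate/glucose salt solution gassed 95:5 O2/CO2 (pH 7.35–7.40), 37 ± 0.5 °C. Bipolar stimulation at 1.0 Hz with 2-ms square pulses at twice diastolic threshold. Intracellular recording with 3 M KCl glass microelectrodes after up to 1 h stabilization. Each concentration (10^-8–10^-4 M) applied for 30 min. Value is the maximum Vmax effect and the concentration at which it occurred, per study.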

Canis familiaris [33] = experiment: In vivo antiarrhythmic efficacy in anesthetized dogs; 2/3

## CCN(CC)C/C=C\Cc1ccc([N+](=O)[O-])cc1.Cl
Canis familiaris [1]
  Vmax: -13%
Canis familiaris [2]
  Bioavailabiility: 10%
Canis familiaris [3]
  APD95: 25%
Canis familiaris [4]
  C20: 0.9 µM

## CCCCCCC[N+](CC)(CC)C/C=C\Cc1cccc(Cl)c1Cl.Cc1ccc(S(=O)(=O)[O-])cc1
Canis familiaris [5]
  Bioavailabiility: 13%
Canis familiaris [6]
  APD95: 35%
Canis familiaris [7]
  Vmax: Minimal
Canis familiaris [4]
  C20: 2 µM

## CCN(CC)C/C(C)=C(/C)Cc1ccc([N+](=O)[O-])cc1.Cl
Canis familiaris [8]
  Bioavailabiility: 9%
Canis familiaris [9]
  Effective dose: 0.1 mg/kg and 0.3 mg/kg
Canis familiaris [10]
  C20: 0.05 µM
Canis familiaris [11]
  Vmax: -28% and -52%
Canis familiaris [3]
  APD95: 66% and 55%
Canis familiaris [12]
  C20: 0.4 µM
Canis familiaris [13]
  C20: <0.1 µM
Canis familiaris [14]
  Efficacy: 2
Canis familiaris [15]
  Max APD95: 27%
Canis familiaris [16]
  Bioavailabiility: 19%

## CCCCCCC[N+](CC)(CC)C/C=C\Cc1ccc(Br)cc1.O=P([O-])(O)O
Canis familiaris [9]
  Effective dose: 1 mg/kg and 3 mg/kg
Canis familiaris [7]
  Vmax: Minimal
Canis familiaris [4]
  C20: 5.7 µM
Canis familiaris [17]
  Efficacy: 2

## CCN(CC)CC#CCc1ccc(Cl)cc1.Cl
Canis familiaris [6]
  APD95: -6%
Canis familiaris [18]
  C20: Not reached
Canis familiaris [19]
  Vmax: -34%

## CC[N+](CC)(CC)CC#CCc1ccc(Cl)cc1.[I-]
Canis familiaris [20]
  Vmax: -6%
Canis familiaris [6]
  APD95: 53%
Canis familiaris [4]
  C20: 0.3 µM

## CCCCCCC[N+](CC)(CC)C/C=C\Cc1ccc(Cl)cc1.O=P([O-])(O)O
Canis familiaris [9]
  Effective dose: 0.3 mg/kg
Canis familiaris [6]
  APD95: 28% and 29% and 23%
Canis familiaris [17]
  Efficacy: 2

## CCCCCCC[N+](CC)(CC)C/C=C\Cc1ccc(Cl)cc1.Cc1ccc(S(=O)(=O)[O-])cc1
Canis familiaris [6]
  APD95: 42% and 47% and 23%

## CCCCCCC[N+](CC)(CC)C/C=C/Cc1ccc(Cl)cc1.Cc1ccc(S(=O)(=O)[O-])cc1
Canis familiaris [4]
  C20: <1 µM and 1.9 µM and 1.4 µM

## CCCCCCC[N+](CC)(CC)C/C=C\Cc1ccccc1Cl.[Cl-]
Canis familiaris [21]
  Bioavailabiility: 6%
Canis familiaris [6]
  APD95: 16%
Canis familiaris [22]
  APD95: 72%
Canis familiaris [23]
  C20: <0.1 µM
Canis familiaris [7]
  Vmax: Minimal
Canis familiaris [18]
  C20: Not reached
Canis familiaris [24]
  Bioavailabiility: 8%
Canis familiaris [17]
  Efficacy: 2

## C[N+](C)(C)C/C=C\Cc1ccc(Cl)cc1.[Cl-]
Canis familiaris [25]
  Bioavailabiility: 8%
Canis familiaris [6]
  APD95: 43%
Canis familiaris [7]
  Vmax: Minimal
Canis familiaris [4]
  C20: 0.3 µM

## CCN(CC)C/C(C)=C(/C)Cc1ccc([N-]S(C)(=O)=O)cc1.[Na+]
Canis familiaris [26]
  Vmax: -13%
Canis familiaris [27]
  APD95: 78%
Canis familiaris [28]
  Bioavailabiility: 2%
Canis familiaris [4]
  C20: 2.2 µM

## CCCCCCC[N+](CC)(CC)CCCCc1ccc(Cl)cc1.O=P([O-])(O)O [CLOFILIUM PHOSPHATE]
Canis familiaris [29]
  APD95: 78% and 27%
Canis familiaris [30]
  APD95: 25% and 29%
Canis familiaris [31]
  Effective dose: 0.5 mg/kg
Canis familiaris [9]
  Effective dose: 0.1 mg/kg
Canis familiaris [6]
  APD95: 29% and 46%
Canis familiaris [32]
  Vmax: -21%
Canis familiaris [4]
  C20: 2 µM
Canis familiaris [33]
  Efficacy: 2
